For seven compounds, Activity results are on record in ChEMBL document CHEMBL4673330, “Preparations and antioxidant activities of sesamol and it's derivatives” (Bioorg Med Chem Lett, 2021).

Holding throughout (type): functional
Assay [1] is described as follows: Antioxidant activity assessed as reduction in lipid peroxidation by measuring antiperoxide-index at 1.2 g/L by thiobarbituric acid method relative to control. Set-up: scale not given: the % may be the effect or the level left. In short, it runs like this: (§1)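 Anti-lipid-peroxidation (antiperoxide index, %) was tested at 0.2–1.2 g/L, with sesamol as positive control. Values are means ± SD from at least eight independent experiments, each in triplicate (n = 3), with t-tests (p < 0.05).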

Assay [2] in a line: Antioxidant activity assessed as reduction in lipid peroxidation by measuring antiperoxide-index at 1 g/L by thiobarbituric acid method relative to control. Also on record: scale not given: the % may be the effect or the level left. In short, it runs like this:
as §1

The nature of assay [3]: Antioxidant activity assessed as reduction of potassium ferricyanide trivalent iron into potassium ferrocyanide bivalent iron and ferrous iron by measuring eliminate efficiency at 0.8 g/L relative to control. Set-up: scale not given: the % may be the effect or the level left. In short, it runs like this:
(§2)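 Reducing capacity was read as absorbance at 700 nm, where higher absorbance means greater reducing ability. Tested at 0.2–1.2 g/L against sesamol as positive control. Values are means from at least eight independent experiments, each in triplicate (n = 3), with t-tests (p < 0.05).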

Assay [4] is described as follows: Antioxidant activity assessed as hydroxyl radical scavenging rate at 1.2 g/L relative to control. In short, it runs like this:
(§3)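 Hydroxyl radical scavenging was read as absorbance of the reaction solution at 510 nm by a fixed reaction time method. Derivatives were tested at 0.2–1.2 g/L, with sesamol as positive control. Values are means ± SD from at least eight independent experiments, each in triplicate (n = 3), with t-tests (p < 0.05).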

Assay [5] is described as follows: Antioxidant activity assessed as superoxide anion radical scavenging rate at 0.8 g/L relative to control. In short, it runs like this:
(§4)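 Pyrocatechol autoxidation in weak alkaline medium produces a coloured intermediate and superoxide anion; the intermediate absorbs maximally at 320 nm. Scavenging rate was measured at 0.2–1.2 g/L, with sesamol as positive control. Values are means ± SD from at least eight independent experiments, each in triplicate (n = 3), with t-tests (p < 0.05).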

Assay [6] in a line: Antioxidant activity assessed as hydroxyl radical scavenging rate at 0.2 g/L relative to control. In short, it runs like this: as §3
Assay [7] can be described thus: Antioxidant activity assessed as reduction in lipid peroxidation by measuring antiperoxide-index at 0.4 g/L by thiobarbituric acid method relative to control. Also on record: scale not given: the % may be the effect or the level left. The gist of the method: as §1
A short description of assay [8]: Antioxidant activity assessed as superoxide anion radical scavenging rate at 1.2 g/L relative to control. In short, it runs like this:
as §4

A short description of assay [9]: Antioxidant activity assessed as superoxide anion radical scavenging rate at 1 g/L relative to control. In short, it runs like this:
as §4

Assay [10] in a line: Antioxidant activity assessed as reduction in lipid peroxidation by measuring antiperoxide-index at 0.6 g/L by thiobarbituric acid method relative to control. Also on record: scale not given: the % may be the effect or the level left. In short, it runs like this: as §1
Assay [11] is described as follows: Antioxidant activity assessed as superoxide anion radical scavenging rate at 0.6 g/L relative to control. The gist of the method: as §4
Assay [12] can be described thus: Antioxidant activity assessed as hydroxyl radical scavenging rate at 0.6 g/L relative to control. The gist of the method:
as §3

Assay [13] can be described thus: Antioxidant activity assessed as superoxide anion radical scavenging rate at 0.2 g/L relative to control. In short, it runs like this:
as §4

Assay [14] can be described thus: Antioxidant activity assessed as reduction of potassium ferricyanide trivalent iron into potassium ferrocyanide bivalent iron and ferrous iron by measuring eliminate efficiency at 1 g/L relative to control. Also on record: scale not given: the % may be the effect or the level left. The gist of the method:
as §2

Assay [15] in a line: Antioxidant activity assessed as hydroxyl radical scavenging rate at 0.8 g/L relative to control. In short, it runs like this: as §3
A short description of assay [16]: Antioxidant activity assessed as hydroxyl radical scavenging rate at 0.4 g/L relative to control. The gist of the method:
as §3

Assay [17] can be described thus: Antioxidant activity assessed as reduction in lipid peroxidation by measuring antiperoxide-index at 0.8 g/L by thiobarbituric acid method relative to control. Set-up: scale not given: the % may be the effect or the level left. In short, it runs like this: as §1
Assay [18] is described as follows: Antioxidant activity assessed as reduction of potassium ferricyanide trivalent iron into potassium ferrocyanide bivalent iron and ferrous iron by measuring eliminate efficiency at 0.2 g/L relative to control. Also on record: scale not given: the % may be the effect or the level left. The gist of the method: as §2
Assay [19] is described as follows: Antioxidant activity assessed as reduction of potassium ferricyanide trivalent iron into potassium ferrocyanide bivalent iron and ferrous iron by measuring eliminate efficiency at 0.6 g/L relative to control. Set-up: scale not given: the % may be the effect or the level left. The gist of the method: as §2
A short description of assay [20]: Antioxidant activity assessed as reduction of potassium ferricyanide trivalent iron into potassium ferrocyanide bivalent iron and ferrous iron by measuring eliminate efficiency at 1.2 g/L relative to control. Set-up: scale not given: the % may be the effect or the level left. In short, it runs like this: as §2
The nature of assay [21]: Antioxidant activity assessed as reduction in lipid peroxidation by measuring antiperoxide-index at 0.2 g/L by thiobarbituric acid method relative to control. Set-up: scale not given: the % may be the effect or the level left. In short, it runs like this: as §1
The nature of assay [22]: Antioxidant activity assessed as superoxide anion radical scavenging rate at 0.4 g/L relative to control. The gist of the method: as §4
A short description of assay [23]: Antioxidant activity assessed as reduction of potassium ferricyanide trivalent iron into potassium ferrocyanide bivalent iron and ferrous iron by measuring eliminate efficiency at 0.4 g/L relative to control. Also on record: scale not given: the % may be the effect or the level left. The gist of the method:
as §2

A short description of assay [24]: Antioxidant activity assessed as hydroxyl radical scavenging rate at 1 g/L relative to control. In short, it runs like this:
as §3

As for `O=C(Oc1ccc2c(c1)OCO2)c1cccc(Cl)c1Cl`, the Activity in assay [1] is 66.4%; in assay [2], 64.4%; in assay [3], 59.6%; in [4], 61%; in [5], 54.5%; in assay [6], 11.1%. Besides, the Activity in assay [7] worked out at 27.1%; in [8] it was 60.5%; in assay [9], 59.9%; in assay [10], 48.8%; in assay [11] it was 45.4%; in assay [12] it was 47.9%. Also, the Activity in [13] came out at 10.4%; in assay [14], 65.5%; in assay [15] it was 57.5%; in assay [16], 26.4%; in assay [17] it was 58.6%; in assay [18], 11.3%. Further, the Activity in assay [19] came out at 51.3%; in assay [20], 66.2%; in assay [21], 11.3%; in assay [22], 23.9%; in [23], 27%; in assay [24], 60.4%.

`O=c1oc2ccc3c(c2c2ccccc12)OCO3`: the Activity in [1] is 92.7%; in [2], 90%; in assay [3] it was 81.6%; in assay [4], 88.2%; in [5], 82%; in assay [6], 16.1%. Besides, the Activity in assay [7] was 37.9%; in [8], 91.1%; in [9] it was 90.2%; in assay [10], 68.2%; in assay [11] it was 68.3%; in assay [12] it was 69.3%. Moreover, the Activity was 15.6% in assay [13]; 89.8% in assay [14]; 83.2% in assay [15]; 38.9% in assay [16]; 81.8% in assay [17]; 15.4% in assay [18]. Moreover, the Activity worked out at 70.4% in assay [19]; 90.7% in [20]; 15.8% in assay [21]; 35.9% in assay [22]; 37% in assay [23]; 87.4% in assay [24].

Consider `Oc1ccc2c(c1)OCO2`, for which the Activity in assay [1] amounted to 74.9%; in [2], 72.8%; in assay [3] it was 75.4%; in [4] it was 71.5%; in assay [5], 63.3%; in [6], 13%. Besides, the Activity was 30.6% in assay [7]; 70.3% in [8]; 69.6% in assay [9]; 55.1% in assay [10]; 52.7% in assay [11]; 56.2% in assay [12]. Also, the Activity in assay [13] is 12.1%; in assay [14], 81.9%; in assay [15] it was 67.4%; in [16], 30.2%; in [17], 66.1%; in assay [18], 12.4%. Also, the Activity in assay [19] was 56.4%; in assay [20], 82.6%; in [21] it was 12.8%; in assay [22] it was 27.8%; in assay [23] it was 29.7%; in [24], 70.8%.

In the case of `O=C(Oc1ccc2c(c1)OCO2)c1ccc(Cl)cc1Cl`, the Activity was 74.5% in assay [1]; 72.3% in assay [2]; 68.1% in assay [3]; 70.6% in [4]; 59.7% in [5]; 12.8% in assay [6]. The Activity in assay [7] is 30.4%; in assay [8] it was 66.3%; in assay [9], 65.6%; in assay [10], 54.8%; in [11], 49.7%; in assay [12] it was 55.5%. The Activity in assay [13] was 11.4%; in assay [14], 74.9%; in [15], 66.6%; in [16], 30.7%; in assay [17] it was 65.7%; in assay [18], 12.9%. Moreover, the Activity came to 58.7% in assay [19]; 75.7% in assay [20]; 12.7% in assay [21]; 26.2% in assay [22]; 30.9% in assay [23]; 69.9% in assay [24].

`O=C(Oc1ccc2c(c1)OCO2)c1c(Cl)cccc1Cl`: the Activity stood at 82.6% in [1]; 80.2% in assay [2]; 75.8% in assay [3]; 77.1% in assay [4]; 68.2% in assay [5]; 14% in assay [6]. Besides, the Activity in assay [7] turned out to be 33.8%; in assay [8], 75.8%; in assay [9], 75%; in [10], 60.8%; in assay [11], 56.9%; in [12] it was 60.6%. The Activity in assay [13] came out at 13%; in [14], 83.4%; in [15], 72.7%; in [16] it was 32.7%; in assay [17], 72.9%; in assay [18] it was 14.3%. Also, the Activity in assay [19] was determined as 65.4%; in assay [20] it was 84.3%; in assay [21] it was 14.1%; in assay [22], 29.9%; in assay [23], 34.4%; in [24], 76.4%.

`O=C(Oc1ccc2c(c1)OCO2)c1cc(Cl)ccc1Cl`: the Activity in assay [1] came out at 76.2%; in [2] it was 74%; in assay [3], 68.5%; in assay [4], 74.9%; in assay [5] it was 63.5%; in assay [6] it was 13.6%. The Activity in [7] is 31.1%; in [8], 70.5%; in assay [9], 69.8%; in [10], 56.1%; in [11] it was 52.9%; in assay [12], 58.9%. Also, the Activity came to 12.1% in [13]; 75.3% in assay [14]; 70.7% in [15]; 32.6% in assay [16]; 67.3% in [17]; 12.9% in assay [18]. The Activity in [19] was determined as 59%; in [20], 76.1%; in [21], 13%; in assay [22] it was 27.9%; in assay [23] it was 31.1%; in assay [24], 74.2%.

For `O=c1oc2ccc3c(c2c2cccc(Cl)c12)OCO3`, the Activity in assay [1] is 95.7%; in [2] it was 92.9%; in assay [3], 86.5%; in [4], 95.3%; in assay [5] it was 85.5%; in [6], 17.3%. Moreover, the Activity in assay [7] stood at 39.1%; in assay [8] it was 95%; in assay [9] it was 94.1%; in assay [10], 70.4%; in assay [11], 71.3%; in assay [12] it was 74.9%. Moreover, the Activity in assay [13] was 16.3%; in [14], 95.2%; in [15] it was 89.9%; in assay [16] it was 40.6%; in assay [17], 84.5%; in assay [18], 16.4%. Besides, the Activity in [19] amounted to 74.6%; in assay [20], 96.1%; in assay [21], 16.3%; in assay [22] it was 37.5%; in assay [23] it was 39.3%; in [24], 94.4%.
